Assay results: ChEMBL document CHEMBL4145674, “Discovery of 3-Benzyl-1-( trans-4-((5-cyanopyridin-2-yl)amino)cyclohexyl)-1-arylurea Derivatives as Novel and Selective Cyclin-Dependent Kinase 12 (CDK12) Inhibitors” (J Med Chem, 2018)
In brackets after ≈: the same amount, converted by molar mass. Activity calls are given as the source filed them. The calls are words filed in the database; no cut-off is given here.

Tests used:
[1] = biological target: STE20/SPS1-related proline-alanine-rich protein kinase (Homo sapiens) (UniProt Q9UEW8); experiment: Inhibition of N-terminal His tagged recombinant full-length human STK39 expressed in baculovirus infected Sf9 cells at 1 uM
[2] = biological target: T1, Dual specificity tyrosine-phosphorylation-regulated kinase 2 (Homo sapiens) (UniProt Q92630); experiment: Inhibition of N-terminal GST tagged recombinant full-length human DYRK2 expressed in Escherichia coli at 1 uM
T1 sequence (whole entry): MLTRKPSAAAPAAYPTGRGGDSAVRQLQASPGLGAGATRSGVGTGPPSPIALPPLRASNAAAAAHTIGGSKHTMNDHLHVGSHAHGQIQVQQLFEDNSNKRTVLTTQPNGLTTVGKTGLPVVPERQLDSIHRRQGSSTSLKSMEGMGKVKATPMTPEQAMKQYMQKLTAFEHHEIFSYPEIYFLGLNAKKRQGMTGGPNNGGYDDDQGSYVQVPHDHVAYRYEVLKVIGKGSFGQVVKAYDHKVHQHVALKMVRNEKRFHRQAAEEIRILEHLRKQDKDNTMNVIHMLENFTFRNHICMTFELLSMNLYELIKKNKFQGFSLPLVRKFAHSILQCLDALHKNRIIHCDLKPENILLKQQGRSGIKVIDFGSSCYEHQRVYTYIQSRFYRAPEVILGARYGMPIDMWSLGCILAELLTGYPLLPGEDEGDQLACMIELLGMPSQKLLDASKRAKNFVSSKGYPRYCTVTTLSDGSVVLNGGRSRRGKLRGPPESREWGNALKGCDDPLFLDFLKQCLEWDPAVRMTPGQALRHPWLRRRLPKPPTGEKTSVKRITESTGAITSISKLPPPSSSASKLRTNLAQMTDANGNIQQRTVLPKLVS

[3] = Solubility in aqueous buffer solution at pH 6.8 by UV absorbance spectroscopy; format: physicochemical
Method in brief: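 Compound in DMSO spiked into aqueous buffer pH 6.8 and incubated. Precipitate removed by filtration, dissolved compound quantified by UV absorbance of the filtrate.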

[4] = Permeability of the compound at 10 umol/L incubated for 3 hrs by LC/MS/MS detection based PAMPA method; format: ADME; conditions: read-out: permeability
Method in brief: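 PAMPA: donor buffer pH 7.4 holding 10 μmol/L compound; acceptor filter coated with GIT-0 lipid, acceptor sink buffer. 3 h at room temperature. Compound in donor and acceptor wells quantified by LC/MS/MS.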

[5] = biological target: CDK8/Cyclin C (Homo sapiens, UniProt P49336); experiment: Inhibition of GST-tagged human CDK8/CycC (04 to 109 residues) using kinase tracer 236 probe incubated for 60 mins by TR-FRET assay; format: protein-complex assay
[6] = biological target: T2, Serine/threonine-protein kinase TAO1 (Homo sapiens) (UniProt Q7L7X3); experiment: Inhibition of N-terminal GST tagged recombinant human TAOK1 (1 to 314 residues) expressed in baculovirus infected Sf9 cells at 1 uM
T2 sequence (whole entry): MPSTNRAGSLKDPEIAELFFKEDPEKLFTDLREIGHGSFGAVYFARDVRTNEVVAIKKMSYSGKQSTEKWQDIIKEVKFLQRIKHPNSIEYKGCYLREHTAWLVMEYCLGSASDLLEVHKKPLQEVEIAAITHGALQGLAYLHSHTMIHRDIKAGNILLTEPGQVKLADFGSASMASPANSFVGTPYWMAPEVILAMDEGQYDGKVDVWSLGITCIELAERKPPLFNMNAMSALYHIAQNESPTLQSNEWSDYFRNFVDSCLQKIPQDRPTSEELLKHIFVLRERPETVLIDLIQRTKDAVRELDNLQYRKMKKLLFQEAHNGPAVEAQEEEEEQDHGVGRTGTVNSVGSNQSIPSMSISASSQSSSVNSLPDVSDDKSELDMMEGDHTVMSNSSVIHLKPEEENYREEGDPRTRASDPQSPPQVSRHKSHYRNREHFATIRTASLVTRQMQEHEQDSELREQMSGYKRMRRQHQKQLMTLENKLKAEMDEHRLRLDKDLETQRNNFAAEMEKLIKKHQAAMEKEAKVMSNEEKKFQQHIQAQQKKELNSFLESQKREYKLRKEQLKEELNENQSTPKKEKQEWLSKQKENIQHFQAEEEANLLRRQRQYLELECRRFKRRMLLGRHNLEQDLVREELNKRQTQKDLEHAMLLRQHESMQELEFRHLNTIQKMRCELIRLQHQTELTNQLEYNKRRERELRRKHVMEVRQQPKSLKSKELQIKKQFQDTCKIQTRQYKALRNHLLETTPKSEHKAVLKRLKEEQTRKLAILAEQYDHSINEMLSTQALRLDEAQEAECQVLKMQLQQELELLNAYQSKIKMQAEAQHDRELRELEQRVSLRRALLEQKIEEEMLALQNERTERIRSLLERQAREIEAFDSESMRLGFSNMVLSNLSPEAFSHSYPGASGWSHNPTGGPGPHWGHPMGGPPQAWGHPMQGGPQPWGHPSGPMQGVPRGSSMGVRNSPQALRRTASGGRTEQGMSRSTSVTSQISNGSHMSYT

[7] = biological target: CDK9/cyclin T1 (Homo sapiens, UniProt P50750); format: protein-complex assay
[8] = system: SK-BR-3; experiment: Growth inhibition of human SK-BR-3 cells incubated for 72 hrs by cell-titer-Glo luminescent cell viability assay; format: functional; conditions: SK-BR-3, 72 h
Method in brief: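 SK-BR-3 (ATCC) kept in medium with 10% FBS, penicillin and streptomycin, subcultured every 3 days. 3 × 10^3 cells seeded, left overnight, then compound diluted in culture medium added. Viability by CellTiter-Glo luminescence after 72 h.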

[9] = Partition coefficient between 1-octanol and aqueous buffer, log D of the compound at pH 7.4 buffer by chromatography; format: physicochemical; conditions: 1-octanol/aqueous buffer
Method in brief: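 log D as octanol/buffer partition at pH 7.4, determined chromatographically.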

[10] = biological target: CDK7/Cyclin H/MNAT1 (Homo sapiens, UniProt P50613)
[11] = biological target: T3, Cyclin-dependent kinase 12 (Homo sapiens, UniProt Q9NYV4); experiment: Time dependent inhibition of human CDK12 incubated for 0 to 5 hrs using ULight-4E-BP1 (Thr37/Thr46) substrate by LANCE system based assay
Target sequence in this assay (Q9NYV4 whole entry, looked up, the tested form may be a part): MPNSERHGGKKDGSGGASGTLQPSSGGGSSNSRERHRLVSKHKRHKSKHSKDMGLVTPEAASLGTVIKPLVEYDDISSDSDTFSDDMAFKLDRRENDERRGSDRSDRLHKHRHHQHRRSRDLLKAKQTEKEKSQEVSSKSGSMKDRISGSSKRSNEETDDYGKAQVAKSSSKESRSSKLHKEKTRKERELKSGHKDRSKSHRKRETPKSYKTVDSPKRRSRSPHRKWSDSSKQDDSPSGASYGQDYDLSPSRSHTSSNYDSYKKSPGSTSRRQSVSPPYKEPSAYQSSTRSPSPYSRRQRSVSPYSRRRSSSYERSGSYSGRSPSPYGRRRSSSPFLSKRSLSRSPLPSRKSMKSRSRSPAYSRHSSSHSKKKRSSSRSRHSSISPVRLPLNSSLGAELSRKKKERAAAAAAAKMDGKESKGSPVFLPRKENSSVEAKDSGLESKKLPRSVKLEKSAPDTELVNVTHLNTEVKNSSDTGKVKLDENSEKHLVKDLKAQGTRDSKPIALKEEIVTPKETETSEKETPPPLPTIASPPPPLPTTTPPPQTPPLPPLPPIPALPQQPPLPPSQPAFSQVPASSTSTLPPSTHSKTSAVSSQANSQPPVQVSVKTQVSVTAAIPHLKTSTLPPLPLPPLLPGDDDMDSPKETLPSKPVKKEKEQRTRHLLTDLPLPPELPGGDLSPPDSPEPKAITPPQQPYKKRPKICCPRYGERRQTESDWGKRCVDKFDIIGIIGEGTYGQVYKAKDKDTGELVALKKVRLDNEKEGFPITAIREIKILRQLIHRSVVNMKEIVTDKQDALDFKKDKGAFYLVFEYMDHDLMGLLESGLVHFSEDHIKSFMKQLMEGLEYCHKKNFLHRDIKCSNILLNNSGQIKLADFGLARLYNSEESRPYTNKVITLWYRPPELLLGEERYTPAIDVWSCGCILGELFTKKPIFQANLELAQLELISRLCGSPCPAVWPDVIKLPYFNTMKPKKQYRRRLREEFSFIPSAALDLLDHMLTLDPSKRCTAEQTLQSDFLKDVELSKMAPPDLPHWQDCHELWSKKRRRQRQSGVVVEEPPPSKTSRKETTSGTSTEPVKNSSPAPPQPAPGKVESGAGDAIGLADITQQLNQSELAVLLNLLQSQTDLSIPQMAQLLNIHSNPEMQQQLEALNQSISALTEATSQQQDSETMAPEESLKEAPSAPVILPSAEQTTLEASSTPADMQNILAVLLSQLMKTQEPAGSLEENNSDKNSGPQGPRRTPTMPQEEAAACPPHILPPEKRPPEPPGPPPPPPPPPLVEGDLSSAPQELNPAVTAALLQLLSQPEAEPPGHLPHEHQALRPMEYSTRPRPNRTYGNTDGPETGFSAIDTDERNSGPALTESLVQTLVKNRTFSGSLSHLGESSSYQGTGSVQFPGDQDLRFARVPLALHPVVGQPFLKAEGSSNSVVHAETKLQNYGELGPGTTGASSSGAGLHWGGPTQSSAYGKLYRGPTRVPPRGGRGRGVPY

[12] = biological target: Cyclin-dependent kinase 13/Cyclin-K (Homo sapiens, UniProt Q14004); experiment: Inhibition of N-terminal FLAG-tagged human full-length CDK13 (1 to 1512 residues)/N-terminal His-tagged CycK (1 to 580 residues) expressed in Sf9 cells assessed as reduction in ATP-dependent ULight-4E-BP1 (Thr37/Thr46) substrate peptide phosphorylation pre-incubated for 60 mins by LANCE Ultra assay
[13] = biological target: CDK12/Cyclin K (Homo sapiens, UniProt Q9NYV4); experiment: Inhibition of N-terminal FLAG-tagged human full-length CDK12 (1 to 1490 residues)/N-terminal His-tagged CycK (1 to 580 residues) expressed in Sf9 cells assessed as reduction in ATP-dependent ULight-4E-BP1 (Thr37/Thr46) substrate peptide phosphorylation pre-incubated for 60 mins by LANCE Ultra assay
[14] = biological target: T3, Cyclin-dependent kinase 12; experiment: Inhibition of CDK12 in human SK-BR-3 cells assessed as reduction in RNA polymerase 2 Ser2 phosphorylation incubated for 4 hrs by; format: cell-based
Target sequence in this assay (Q9NYV4 whole entry, the tested form may be a part): as the sequence (Q9NYV4 whole entry, looked up, the tested form may be a part) above

CDK9/cyclin T1, sequence (O60563 whole entry): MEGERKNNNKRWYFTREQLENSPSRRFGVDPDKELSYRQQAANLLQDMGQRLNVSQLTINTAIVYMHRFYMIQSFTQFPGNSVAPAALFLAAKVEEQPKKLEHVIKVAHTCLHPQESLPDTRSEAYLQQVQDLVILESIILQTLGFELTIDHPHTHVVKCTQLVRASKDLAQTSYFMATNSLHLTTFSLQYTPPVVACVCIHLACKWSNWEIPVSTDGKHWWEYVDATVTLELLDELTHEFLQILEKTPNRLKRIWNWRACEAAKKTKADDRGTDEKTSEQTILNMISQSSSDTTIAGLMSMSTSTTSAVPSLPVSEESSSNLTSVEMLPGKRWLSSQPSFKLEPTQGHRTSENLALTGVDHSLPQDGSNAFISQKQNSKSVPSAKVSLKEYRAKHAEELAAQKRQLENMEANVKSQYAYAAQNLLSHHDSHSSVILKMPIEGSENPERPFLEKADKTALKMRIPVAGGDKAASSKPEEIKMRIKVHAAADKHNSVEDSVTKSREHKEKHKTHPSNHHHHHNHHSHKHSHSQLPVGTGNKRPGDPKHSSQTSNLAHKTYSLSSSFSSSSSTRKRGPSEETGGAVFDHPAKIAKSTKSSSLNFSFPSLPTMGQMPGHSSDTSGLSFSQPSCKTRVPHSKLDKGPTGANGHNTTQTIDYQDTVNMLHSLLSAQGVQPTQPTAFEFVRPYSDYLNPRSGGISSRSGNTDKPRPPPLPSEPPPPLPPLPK
CDK9/cyclin T1, sequence (P50750 whole entry): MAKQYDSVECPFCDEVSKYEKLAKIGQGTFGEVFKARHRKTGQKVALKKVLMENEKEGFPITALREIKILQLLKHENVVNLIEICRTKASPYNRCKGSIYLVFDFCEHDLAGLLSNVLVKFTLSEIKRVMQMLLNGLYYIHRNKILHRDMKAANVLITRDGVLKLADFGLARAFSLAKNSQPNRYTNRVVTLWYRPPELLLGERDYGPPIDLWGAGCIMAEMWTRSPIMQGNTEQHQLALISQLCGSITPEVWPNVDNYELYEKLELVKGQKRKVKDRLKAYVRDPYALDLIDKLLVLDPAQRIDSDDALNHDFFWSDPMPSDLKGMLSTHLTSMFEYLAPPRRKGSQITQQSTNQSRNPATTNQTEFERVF
CDK7/Cyclin H/MNAT1, sequence (P51946 whole entry): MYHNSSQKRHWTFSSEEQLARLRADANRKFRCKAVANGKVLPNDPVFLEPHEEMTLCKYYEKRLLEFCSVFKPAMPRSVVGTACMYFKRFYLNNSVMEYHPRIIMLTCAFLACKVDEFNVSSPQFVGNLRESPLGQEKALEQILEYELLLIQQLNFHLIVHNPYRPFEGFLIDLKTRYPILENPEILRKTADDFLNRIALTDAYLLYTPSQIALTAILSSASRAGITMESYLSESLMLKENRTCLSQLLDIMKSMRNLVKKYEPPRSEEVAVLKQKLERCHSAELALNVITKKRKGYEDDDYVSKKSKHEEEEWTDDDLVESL
CDK7/Cyclin H/MNAT1, sequence (P50613 whole entry): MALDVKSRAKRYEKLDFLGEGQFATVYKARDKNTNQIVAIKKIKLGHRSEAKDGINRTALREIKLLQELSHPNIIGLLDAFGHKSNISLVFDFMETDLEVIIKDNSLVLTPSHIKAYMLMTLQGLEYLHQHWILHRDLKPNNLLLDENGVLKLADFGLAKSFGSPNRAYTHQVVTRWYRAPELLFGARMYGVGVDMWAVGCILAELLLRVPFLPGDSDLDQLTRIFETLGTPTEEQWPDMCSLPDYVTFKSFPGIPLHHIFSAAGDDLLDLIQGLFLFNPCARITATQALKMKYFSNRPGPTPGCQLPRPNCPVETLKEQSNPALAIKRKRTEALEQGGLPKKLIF
CDK7/Cyclin H/MNAT1, sequence (P51948 whole entry, further chain): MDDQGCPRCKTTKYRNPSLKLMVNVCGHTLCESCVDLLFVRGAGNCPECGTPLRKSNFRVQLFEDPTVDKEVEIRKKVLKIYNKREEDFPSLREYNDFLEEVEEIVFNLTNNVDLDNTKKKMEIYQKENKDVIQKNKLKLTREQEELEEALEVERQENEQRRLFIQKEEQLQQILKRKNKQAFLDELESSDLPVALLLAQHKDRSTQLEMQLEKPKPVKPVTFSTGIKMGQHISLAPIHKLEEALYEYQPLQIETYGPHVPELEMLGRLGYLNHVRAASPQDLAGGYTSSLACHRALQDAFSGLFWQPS
CDK8/Cyclin C, sequence (P49336 whole entry, the tested form may be a part): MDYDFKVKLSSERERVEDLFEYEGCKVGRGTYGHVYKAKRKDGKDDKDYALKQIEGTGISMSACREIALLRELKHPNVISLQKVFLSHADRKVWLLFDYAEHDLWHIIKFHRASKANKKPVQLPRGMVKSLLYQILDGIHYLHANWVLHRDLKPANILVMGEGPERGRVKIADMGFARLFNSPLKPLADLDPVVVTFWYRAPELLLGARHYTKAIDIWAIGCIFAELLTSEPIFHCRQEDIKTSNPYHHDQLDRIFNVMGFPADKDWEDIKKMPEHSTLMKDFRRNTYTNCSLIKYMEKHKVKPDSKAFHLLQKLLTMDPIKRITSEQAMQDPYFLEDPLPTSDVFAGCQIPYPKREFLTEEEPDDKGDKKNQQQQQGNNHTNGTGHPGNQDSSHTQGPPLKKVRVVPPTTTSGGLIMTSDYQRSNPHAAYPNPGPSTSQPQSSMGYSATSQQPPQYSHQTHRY
CDK8/Cyclin C, sequence (P24863 whole entry, further chain, the tested form may be a part): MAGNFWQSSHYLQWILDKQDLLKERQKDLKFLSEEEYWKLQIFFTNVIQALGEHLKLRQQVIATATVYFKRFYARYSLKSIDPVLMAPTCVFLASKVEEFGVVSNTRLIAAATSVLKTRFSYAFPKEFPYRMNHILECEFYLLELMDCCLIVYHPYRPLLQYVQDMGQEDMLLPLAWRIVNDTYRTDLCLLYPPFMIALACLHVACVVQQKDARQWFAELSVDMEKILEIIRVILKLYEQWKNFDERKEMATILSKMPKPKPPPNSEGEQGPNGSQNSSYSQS
CDK12/Cyclin K, sequence (O75909 whole entry, the tested form may be a part): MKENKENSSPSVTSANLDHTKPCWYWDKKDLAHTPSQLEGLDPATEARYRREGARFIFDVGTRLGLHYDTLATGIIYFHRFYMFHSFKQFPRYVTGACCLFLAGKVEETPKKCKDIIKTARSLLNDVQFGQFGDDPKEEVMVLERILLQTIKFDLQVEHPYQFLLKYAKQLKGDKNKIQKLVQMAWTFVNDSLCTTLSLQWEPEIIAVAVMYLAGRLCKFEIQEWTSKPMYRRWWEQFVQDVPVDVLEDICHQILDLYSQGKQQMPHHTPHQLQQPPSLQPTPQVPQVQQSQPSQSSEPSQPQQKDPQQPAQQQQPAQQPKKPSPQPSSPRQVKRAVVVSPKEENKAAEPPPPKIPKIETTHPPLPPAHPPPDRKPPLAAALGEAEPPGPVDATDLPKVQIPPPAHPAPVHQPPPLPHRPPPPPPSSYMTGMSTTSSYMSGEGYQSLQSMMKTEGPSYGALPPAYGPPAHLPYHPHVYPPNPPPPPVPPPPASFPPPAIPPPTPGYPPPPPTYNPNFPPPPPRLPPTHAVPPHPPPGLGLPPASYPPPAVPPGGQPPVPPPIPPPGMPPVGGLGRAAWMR
CDK12/Cyclin K, sequence (Q9NYV4 whole entry, the tested form may be a part): as the sequence (Q9NYV4 whole entry, looked up, the tested form may be a part) above

| inhibition [1] | inhibition [2] | solubility [3] | Papp at 3 h, 10 µM [4] | IC50 [5] | inhibition [6] | IC50 [7] | GI50 [8] | chromatographic logD [9] | IC50 [10] | TDI [11] | IC50 [12] | IC50 [13] | IC50 [14] | Structure (SMILES) |
| --- | --- | --- | --- | --- | --- | --- | --- | --- | --- | --- | --- | --- | --- | --- |
| > 80% | > 80% | 7.7 µg/mL (≈ 14.5 µM) | 27.3 ×10⁻⁶ cm/s | > 10000 nM | > 80% | 16000 nM | 800 nM | 2.4 | > 10000 nM | inactive | – | – | – | Cn1cc(-c2ccc(N(C(=O)NCc3ccccc3)[C@H]3CC[C@H](Nc4ccc(C#N)cn4)CC3)cc2)ccc1=O |
| – | – | – | – | > 10000 nM | – | > 30000 nM | – | – | > 10000 nM | – | > 10000 nM | > 30000 nM | – | Cn1cc(-c2ccc(N(C(=O)NCc3ccccc3)[C@H]3CC[C@@H](Nc4ccc(C#N)cn4)CC3)cc2)cn1 |
| – | – | – | – | – | – | 220 nM | – | – | 1200 nM | – | – | 110 nM | 259 nM | CC(C)C(=O)OC[C@@H]1O[C@@H](n2cnc(N)c3c(C(N)=O)c(Br)nc2-3)[C@@H](O)[C@@H]1O |
